Assay results: ChEMBL document CHEMBL1129732, “Potent, cell active, non-thiol tetrapeptide inhibitors of farnesyltransferase” (J Med Chem, 1996)

target: Geranylgeranyl transferase type I (Homo sapiens, UniProt P49354+P53609); experiment: Inhibition of Geranylgeranyl transferase type I; type: protein-complex assay

Row | IC50 | Compound
1 | 106000 nM | CC(C)(C)[C@H](NCCCc1cnc[nH]1)C(=O)N1Cc2ccccc2C[C@H]1C(=O)N[C@@H](CCC(N)=O)C(=O)O
2 | 17400 nM | CSCC[C@H](NC(=O)[C@@H]1Cc2ccccc2CN1C(=O)[C@@H](NCc1c[nH]cn1)C(C)C)C(=O)O
3 | 30500 nM | CC(C)(C)[C@H](NCCc1c[nH]cn1)C(=O)N1Cc2ccccc2C[C@H]1C(=O)N[C@@H](CCC(N)=O)C(=O)O
4 | 168000 nM | CC(C)(C)[C@H](NC(=O)CCc1c[nH]cn1)C(=O)N1Cc2ccccc2C[C@H]1C(=O)N[C@@H](CCC(N)=O)C(=O)O

The next lines start with the compound.

Row | Compound | IC50
5 | CSCC[C@H](NC(=O)[C@@H]1Cc2ccccc2CN1C(=O)[C@@H](NC(=O)Cc1c[nH]cn1)C(C)C)C(=O)O | 2020 nM
6 | CSCC[C@H](NC(=O)[C@@H]1Cc2ccccc2CN1C(=O)[C@@H](NC(=O)c1c[nH]cn1)C(C)C)C(=O)O | 25800 nM
7 | CSCC[C@H](NC(=O)[C@@H]1Cc2ccccc2CN1C(=O)[C@@H](NCCc1c[nH]cn1)C(C)C)C(=O)O | 234 nM

target: Protein farnesyltransferase (Homo sapiens, UniProt P49354+P49356); experiment: Inhibition of Farnesyltransferase; type: protein-complex assay

Row | IC50 | Compound
8 | 20 nM | CC(C)(C)[C@H](NCCCc1cnc[nH]1)C(=O)N1Cc2ccccc2C[C@H]1C(=O)N[C@@H](CCC(N)=O)C(=O)O
9 | 114 nM | CSCC[C@H](NC(=O)[C@@H]1Cc2ccccc2CN1C(=O)[C@@H](NCc1c[nH]cn1)C(C)C)C(=O)O
10 | 3.4 nM | CC(C)(C)[C@H](NCCc1c[nH]cn1)C(=O)N1Cc2ccccc2C[C@H]1C(=O)N[C@@H](CCC(N)=O)C(=O)O
11 | 4.4 nM | CC(C)(C)[C@H](NC(=O)CCc1c[nH]cn1)C(=O)N1Cc2ccccc2C[C@H]1C(=O)N[C@@H](CCC(N)=O)C(=O)O

The remaining lines, values behind:

Row | Compound | IC50
12 | CSCC[C@H](NC(=O)[C@@H]1Cc2ccccc2CN1C(=O)[C@@H](NC(=O)Cc1c[nH]cn1)C(C)C)C(=O)O | 6.6 nM
13 | CC(C)(C)[C@H](NC(=O)Cc1c[nH]cn1)C(=O)N1Cc2ccccc2C[C@H]1C(=O)N[C@@H](CCC(N)=O)C(=O)O | 28 nM
14 | CSCC[C@H](NC(=O)[C@@H]1Cc2ccccc2CN1C(=O)[C@@H](NC(=O)c1c[nH]cn1)C(C)C)C(=O)O | 84 nM
15 | CSCC[C@H](NC(=O)[C@@H]1Cc2ccccc2CN1C(=O)[C@@H](NCCc1c[nH]cn1)C(C)C)C(=O)O | 0.79 nM
16 | CSCC[C@H](NC(=O)[C@H](Cc1ccccc1)NC(=O)[C@@H](NC(=O)[C@@H](N)Cc1cnc[nH]1)C(C)C)C(=O)O | 6800 nM

tested on: NIH3T3; experiment: Highest tested nontoxic concentration (maximum tolerated dose) against NIH3T3 cells in XTT assay; type: functional, Mus musculus
Summary of the method: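 Untransformed NIH 3T3 cells were seeded at 2500 cells/well. Cells were incubated 48 h at 37 °C, then XTT with phenazine methosulfate was added. XTT reduction served as the measure of live cells.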

Row | Compound | MTD
17 | CSCC[C@H](NC(=O)[C@@H]1Cc2ccccc2CN1C(=O)[C@@H](NC(=O)Cc1c[nH]cn1)C(C)C)C(=O)O | >150 µM
18 | CC(C)(C)[C@H](NC(=O)Cc1c[nH]cn1)C(=O)N1Cc2ccccc2C[C@H]1C(=O)N[C@@H](CCC(N)=O)C(=O)O | >150 µM
19 | CSCC[C@H](NC(=O)[C@@H]1Cc2ccccc2CN1C(=O)[C@@H](NCCc1c[nH]cn1)C(C)C)C(=O)O | >150 µM

tested on: Rat1; experiment: Inhibition of anchorage-independent growth of H-Ras-transformed rat-1 cells in soft agar; type: functional, cell-based

Row | Compound | IC50
20 | CSCC[C@H](NC(=O)[C@@H]1Cc2ccccc2CN1C(=O)[C@@H](NC(=O)Cc1c[nH]cn1)C(C)C)C(=O)O | 50000 nM
21 | CC(C)(C)[C@H](NC(=O)Cc1c[nH]cn1)C(=O)N1Cc2ccccc2C[C@H]1C(=O)N[C@@H](CCC(N)=O)C(=O)O | 3900 nM
22 | CSCC[C@H](NC(=O)[C@@H]1Cc2ccccc2CN1C(=O)[C@@H](NCCc1c[nH]cn1)C(C)C)C(=O)O | 3800 nM
23 | CC(C)(C)[C@H](NCCc1c[nH]cn1)C(=O)N1Cc2ccccc2C[C@H]1C(=O)N[C@@H](CCC(N)=O)C(=O)O | 3200 nM
